The structures appear in SMILES notation.

The test system of series [1] is Mus musculus. Nature of the series: The in vivo tissue distribution of mouse brain with Propranolol administration after 40 min, value was fractional dose per fractional body weight of the organ. The series is classed as ADME, organism-based. An outline of the steps:
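Male CF-1 mice (25–30 g), anesthetised with 2 mg sodium pentobarbital ip 30 min before tracer. Where blocked, propranolol iv via tail vein (0.1 mL of […]; […]) about 30 min before tracer. Tracer given by tail vein, 0.1 mL at 1–2 mCi/mL. Mice killed by cervical dislocation at set times, organs weighed and counted. %ID/g × body weight/100 gives unitless uptake. Heart, brain, blood, lung, kidney, liver and bone n=5; average ± SD.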

Series [2] relates to Mus musculus. Nature of the series: The in vivo tissue distribution of mouse blood with Propranolol administration after 90 min, value was fractional dose per fractional body weight of the organ. In kind it is ADME, organism-based. The note with it: 1.5 h. An outline of the steps:
(§1)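 Male CF-1 mice (25–30 g) anaesthetised with 2 mg sodium pentobarbital ip; blocked group given 0.1 mL of […] propranolol iv via tail vein (200 μg, 6.6 mg/kg), tracer 30 min later. 0.1 mL of 1–2 mCi/mL [18F]-labelled enantiomer iv via tail vein; killed by cervical dislocation, organs weighed and counted against weighed standards. %ID/g × body weight/100 gives unitless uptake; five mice per point (heart, blood, lung, kidney, liver, bone); mean ± SD.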

The subject of series [3] is Mus musculus. Nature of the series: The in vivo tissue distribution of mouse lung with Propranolol administration after 90 min, value was fractional dose per fractional body weight of the organ. The series is classed as ADME, organism-based. To be noted: 1.5 h. An outline of the steps:
as §1

For series [4], the system named is Mus musculus. Nature of the series: The in vivo tissue distribution of mouse liver without Propranolol preadministration in 90 min, value was fractional dose per fractional body weight of the organ. The note with it: 1.5 h.
Series [5] relates to Mus musculus. Nature of the series: The in vivo tissue distribution of mouse brain without Propranolol preadministration in 120 min, value was fractional dose per fractional body weight of the organ. To be noted: 2 h.

As for `CC(C[18F])NC[C@H](O)COc1cccc2[nH]c3ccccc3c12` (stereo not given in full), the Dose/organ in series [1] amounted to 0.64; in series [2] it was 0.34; in series [3], 1.06; in series [4], 1.09; in series [5], 0.64.
In the case of `CC(C[18F])NC[C@@H](O)COc1cccc2[nH]c3ccccc3c12` (stereo not given in full), the Dose/organ in series [1] was 0.9; in series [2], 0.47; in series [3], 1.03; in series [4], 1.25; in series [5], 0.2.
